Measured values of several laboratories.
Compare with care: the assays were run in different laboratories.
Observed: metabolic stability

CCOC(=O)C1=C(C)N/C(=C/c2cc(C)n(-c3ccc(N(C)C)cc3)c2C)C1=O
half-life (mouse; liver microsomes; 1 µM): 31 min

COC(=O)CN(CCCc1ccccc1)CC(=O)N[C@@H](Cc1c[nH]cn1)c1nc(C)no1
half-life (male mouse; liver microsomes; 1 µM; pH 7.4): 19 min

O=S(=O)(Nc1cccc(-c2nnn[nH]2)c1)c1ccc(C(F)(F)F)c(F)c1
half-life (mouse; liver microsomes): 174 min

CCOC(=O)C1=C(C)N/C(=C/c2cc(CC)n(-c3ccccc3C(F)(F)F)c2CC)C1=O
half-life (mouse; liver microsomes; 1 µM): 12 min

O=C(Nc1ccc2sc(-c3ccc(F)c(F)c3)nc2c1)N1CC[C@H](F)C1
half-life (mouse; liver microsomes; 1.5 µM): ≥ 60 min

CCS(=O)(=O)Nc1ccc(OCCOCCOCCOCCOc2ccc(NS(=O)(=O)CC)cc2-c2cn(C)c(=O)c3ccccc23)c(-c2cn(C)c(=O)c3ccccc23)c1
half-life (mouse; liver microsomes): < 2.3 min

O=C(OC(C(F)(F)F)C(F)(F)F)N1CCc2ccccc2C1
half-life (mouse; liver microsomes): 4 min

C=CC(=O)Nc1ccc(N2CCC[C@@H](Nc3ncc(Cl)c(-c4c[nH]c5ccccc45)n3)C2)c(F)c1
half-life (mouse; liver microsomes): 7.6 min

CCN(CC)CCNC(=O)c1c(C)[nH]c(/C=C2\C(=O)Nc3ccc(F)cc32)c1C
half-life (mouse; liver microsomes; 1 µM; pH 7.4): 12.8 min

COc1ccc([C@@H](O)[C@@H](CN2CCCC2)NC(=O)CC2Cc3ccccc3C2)cc1F
half-life (CD-1 mouse; liver microsomes; 1 µM; pH 7.4): 2.7 min

CCOC(=O)C1=C(C)N/C(=C/c2cc(C)n(-c3cccc(OC)c3)c2C)C1=O
half-life (mouse; liver microsomes; 1 µM): 12 min

CCCCOC(=O)NS(=O)(=O)c1sc(CC(C)C)cc1-c1ccc2c(c1)CCN(C(C)=O)C2
half-life (mouse; liver microsomes; 1 µM; pH 7.4): 2.9 min

Cc1ccc(-n2sc3ccccc3c2=O)cc1
half-life (mouse; liver microsomes): < 60 min

CCOC(=O)C1=C(C)N/C(=C/c2cc(C)n(-c3ccncc3)c2C)C1=O
half-life (mouse; liver microsomes; 1 µM): 29 min

CNC(=O)[C@H](Cc1c[nH]cn1)NC(=O)CN(CC(=O)O)Cc1ccccc1
half-life (male mouse; liver microsomes; 1 µM; pH 7.4): > 40 min

Fc1ccc2nc(Cc3c[nH]c4c(F)cccc34)[nH]c2c1
half-life (mouse; liver microsomes; pH 7.4): 7.2 min

CCOC(=O)C1=C(C)N/C(=C/c2cc(C)n(Cc3ccc(C(F)(F)F)cc3)c2C)C1=O
half-life (mouse; liver microsomes; 1 µM): 17 min

Cc1ccc(S(=O)(=O)Nc2cccc(-c3nnn[nH]3)c2)cc1C(F)(F)F
half-life (mouse; liver microsomes): 38 min

O=C1CCN(C(=O)Nc2ccc(F)c(Cl)c2)[C@H]2CCCC[C@@H]12 (relative stereo)
half-life (mouse; liver microsomes): > 32 min

O=C(c1ccc(F)cc1)C1CCN(CCn2c(=O)[nH]c3ccccc3c2=O)CC1
half-life (mouse; liver microsomes): 14.5 min

Cc1noc([C@H](Cc2c[nH]cn2)NC(=O)CN(CCCc2ccccc2)CC(=O)O)n1
half-life (male mouse; liver microsomes; 1 µM; pH 7.4): > 40 min

O=c1ccc2ccccc2o1
half-life (mouse; liver microsomes; 50 µM; pH 7.4): 72 min

CCOC(=O)NS(=O)(=O)c1sc(CC(C)C)cc1-c1ccc2c(c1)CN(C(=O)OCC)C2
half-life (mouse; liver microsomes; 1 µM; pH 7.4): 2.1 min

N=c1c2c(-c3ccccc3)c(-c3ccccc3)n(Cc3ccccc3)c2ncn1[C@H]1CC[C@H](O)CC1
half-life (male CD-1 mouse; liver microsomes; 1 µM; pH 7.4): > 120 min

Cc1ccc(-c2cnc(N3CCC(C(N)=O)CC3)s2)cc1
half-life (mouse; liver microsomes; 1 µM): < 10 min

CC[C@@H]1C=CC(=O)O[C@@H]1C[C@@H](OC)[C@H](C)[C@H](OC)[C@@H](C)Cc1ccc(F)cc1
half-life (mouse; liver microsomes): < 2.3 min

NC[C@@H]1O[C@H](O[C@H]2[C@@H](O)[C@H](O[C@@H]3[C@@H](O)[C@H](N)C[C@H](N)[C@H]3O[C@H]3O[C@H](CO)[C@@H](O)[C@H](O)[C@H]3N)O[C@@H]2CO)[C@H](N)[C@@H](O)[C@@H]1O
half-life (mouse; liver microsomes; 25 µM; pH 7.4): 143 min

N=C(N)N1CC=C(c2coc(C(=O)Nc3ccc(C4=CCN(C(=N)N)CC4)c(F)c3)c2)CC1
half-life (CD-1 mouse; liver microsomes; 1 µM): > 60 min

CC1=C(C(=O)O)C(=O)/C(=C\c2cc(C)n(-c3ccccc3C(F)(F)F)c2C)N1
half-life (mouse; liver microsomes; 1 µM): 79 min

Cc1noc(C)c1-c1ccc2nc(C(=O)NC3CCN(C)CC3)nc(NCc3cccc(Cl)c3)c2c1
half-life (mouse; liver microsomes): 28 min

O=c1ccc2ccc(O)cc2o1
half-life (mouse; liver S9; 2 µM; pH 7.4): 4.71 min

CN1CC(Cc2cccc(CNC3(c4ccc(F)cc4)CCCC3)c2)C1
half-life (mouse; liver microsomes; 4.6 µM; pH 7.5): ~60 min

CCNc1nc2c(c(N3CC(=O)Nc4cc(OC)ccc43)n1)CCC2
half-life (mouse; liver microsomes): 5.7 min

O=C(Nc1ccc(Cl)c(Cl)c1)c1ccc(N2CCNCC2)c([N+](=O)[O-])c1
half-life (CD-1 mouse; liver microsomes; 1 µM; pH 7.4): > 110 min

O=S(=O)(Nc1cccc(-c2nnn[nH]2)c1)c1cc(Cl)c(Cl)cc1Cl
half-life (mouse; liver microsomes): 48 min

O=C(Nc1ccccc1)C1CCN(c2ncc(-c3ccc4c(c3)OCCCO4)s2)CC1
half-life (mouse; liver microsomes; 1 µM): < 10 min

O=C(N[C@H](Cc1c[nH]c2ccccc12)C(=O)Nc1ccncc1)c1ccc(-c2ccc(F)c(F)c2)cc1F
half-life (mouse; liver microsomes): 39 min

O=S(=O)(Nc1cccc(-c2nnn[nH]2)c1)c1cc(C(F)(F)F)ccc1C(F)(F)F
half-life (mouse; liver microsomes): 35 min

CC[C@@H]1C=CC(=O)O[C@@H]1C[C@@H](O)[C@H](C)[C@H](O)[C@@H](C)Cc1ccc(F)cc1
half-life (mouse; liver microsomes): 3 min

O=C(Cc1ccc2ccccc2c1)Nc1cc(C2CCC2)[nH]n1
half-life (mouse; liver S9): 28.1 min

C=CC(=O)Nc1cccc(-n2nc3c(=O)[nH]nc(N)c3c2-c2oc3ccc(C)cc3c2C)c1
half-life (nude mouse; blood; 1 µM; whole blood): 134 min

COc1cccc(OC)c1CNC(=O)c1cc(C2NC(=O)NC(C)=C2C(=O)Nc2ccc3[nH]ncc3c2)ccc1F (stereo not shown)
half-life (CD-1 mouse; liver microsomes; 1 µM; pH 7.4): < 4 min

CCOC(=O)C1=C(C)N/C(=C/c2ccn(-c3ccccc3C(F)(F)F)c2)C1=O
half-life (mouse; liver microsomes; 1 µM): 11 min

CCCCOC(=O)NS(=O)(=O)c1sc(CC(C)C)cc1-c1ccc2c(c1)CN(C(C)=O)CC2
half-life (mouse; liver microsomes; 1 µM; pH 7.4): 2.2 min

C=CC(=O)Nc1ccc(N2CCC[C@@H](Nc3ncc(Cl)c(-c4c[nH]c5ccccc45)n3)C2)cc1
half-life (mouse; liver microsomes): 7.2 min

C/C(=N\OCCN)c1cccc(C(C)(C)NC(=O)Nc2ccc(Cl)c([N+](=O)[O-])c2)c1
half-life (mouse; liver microsomes): > 120 min

COC(=O)c1csc(C(=O)c2c[nH]c3ccccc23)n1
half-life (mouse; liver microsomes): 11 min

COc1cc2c(cc(C#N)n2Cc2cn[nH]c2)c(C)c1CN1CCC(Nc2ncnc3sc(CC(F)(F)F)cc23)CC1
half-life (CD-1 mouse; liver microsomes; 1 µM; pH 7.4): > 30 min

CCOC(=O)NS(=O)(=O)c1sc(CC(C)C)cc1-c1ccc2c(c1)CN(C)C(=O)C2
half-life (mouse; liver microsomes; 1 µM; pH 7.4): 23 min

CO[C@@H](C[C@H]1C(C)=CC[C@@H]2[C@]3(C)C[C@H](O[C@@H]4O[C@@H](C)[C@H](OC(=O)c5cccc(O)c5)[C@@H](O[C@@H]5O[C@H](CO)[C@@H](O)[C@H](O)[C@H]5NC(C)=O)[C@H]4O)[C@@H](O)C(C)(C)[C@H]3CC[C@]21C)[C@H](N)C(=O)O.O=C(O)C(F)(F)F
half-life (mouse; hepatocytes; 1 µM): 296 min

CC(C)NCC(O)COc1cccc2ccccc12 (stereo not shown)
half-life (mouse; liver microsomes; 1 µM; pH 7.4): 15.8 min

Cc1cc(S(=O)(=O)Nc2cccc(-c3nnn[nH]3)c2)ccc1C(F)(F)F
half-life (mouse; liver microsomes): 133 min

CCOC(=O)C1=C(C)N/C(=C/c2ccn(-c3ccc(C(F)(F)F)cc3)c2)C1=O
half-life (mouse; liver microsomes; 1 µM): 12 min

Cc1c(CN2CCC(Nc3ncnc4sc(CC(F)(F)F)cc34)CC2)c(O)cc2[nH]c(C#N)cc12
half-life (CD-1 mouse; liver microsomes; 1 µM; pH 7.4): > 30 min

O=[N+]([O-])c1ccc(CNc2nc(NCc3cccc(C(F)(F)F)c3)nc3[nH]cnc23)cc1
half-life (mouse; liver microsomes; 1 µM; pH 7.4): 9 min
